Test results reported in ChEMBL document CHEMBL3272018, “Synthesis of aziridinylallylaminophosphine oxides and sulfides as potential adjuvant cancer chemotherapeutic agents” (J Med Chem, 1976).
The source made the active and inactive calls. The calls are words filed in the database; no cut-off is given here.

Tests used:
L1210 [1] = assay: In vivo antitumor activity against mouse L1210 cells in prognostic scoring system assessed as tumor growth inhibition at 400 mg/kg administered as single dose (reference value: 10.9 g); assay type: functional
Procedure, shortened: (§1)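 L1210 leukaemia in mice, run as an ascites tumour system. Injections were once daily for 9 or 15 days, or as a single dose. Response is the increase in survival time, given as T/C %, treated over untreated controls; a larger value means more activity. Weight change is the treated-group mean minus the control-group mean, in grams.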

L1210 [2] = assay: In vivo antitumor activity against mouse L1210 cells in prognostic scoring system assessed as survival rate at 200 mg/kg administered as single dose; assay type: functional, organism-based; parameters: dose 200 mg/kg; procedure, shortened: as §1
L1210 [3] = assay: In vivo antitumor activity against mouse L1210 cells in prognostic scoring system assessed as survival rate at 400 mg/kg administered as single dose; assay type: functional, organism-based; parameters: dose 400 mg/kg; procedure, shortened: as §1
[4] = Toxicity in rat allografted with rat Walker 256 cells intramuscularly; assay type: organism-based
L1210 [5] = assay: In vivo antitumor activity against mouse L1210 cells in prognostic scoring system assessed as tumor growth inhibition at 200 mg/kg administered as single dose (reference value: 10.9 g); assay type: functional; procedure, shortened: as §1
Musca domestica [6] = assay: Toxicity in male house fly at 1% administered in sugar; assay type: organism-based; conditions: in vivo, po
L1210 [7] = assay: In vivo antitumor activity against mouse L1210 cells in prognostic scoring system assessed as tumor growth inhibition at 100 mg/kg administered as single dose (reference value: 10.9 g); assay type: functional; procedure, shortened: as §1
L1210 [8] = assay: In vivo antitumor activity against mouse L1210 cells in prognostic scoring system assessed as survival rate at 100 mg/kg administered as single dose; assay type: functional, organism-based; parameters: dose 100 mg/kg; procedure, shortened: as §1
W256 [9] = assay: Antitumor activity against rat Walker 256 cells intramuscularly allografted in rat assessed as survival rate at 1.9 mg/kg, qd administered for 5 days; assay type: functional, organism-based; parameters: dose 1.9 mg/kg
Procedure, shortened: (§2)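 Rats bearing Walker 256 carcinoma as a solid tumor; lines 1-8 use a cytoxan-resistant Walker 256 subline. Dosed once daily for 5 days. Treated (T) and untreated control (C) groups are compared, and the response is given as T/C percentage, reflecting increase in survival time. Host weight change is the average weight change of the test group minus that of the controls, in grams.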

L1210 [10] = assay: In vivo antitumor activity against mouse L1210 cells in prognostic scoring system assessed as survival rate at 0.75 mg/kg, qd administered for 15 days; assay type: functional, organism-based; parameters: dose 0.75 mg/kg; procedure, shortened: as §1
W256 [11] = assay: Antitumor activity against rat Walker 256 cells intramuscularly allografted in rat assessed as survival rate at 1 mg/kg, qd administered for 5 days; assay type: functional, organism-based; parameters: dose 1 mg/kg; procedure, shortened: as §2
W256 [12] = assay: Antitumor activity against rat Walker 256 cells intramuscularly allografted in rat assessed as tumor growth inhibition at 0.47 mg/kg, qd administered for 5 days relative to control; assay type: functional; conditions: W256, im, 120 h, route intramuscular, read-out: TGI
Procedure, shortened: (§3)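 Dosed once daily for 5 days. Response is tumor progression in treated (T) versus untreated control (C) animals, expressed as T/C percentage. Host weight change is reported as the average net weight change of the test group minus that of the controls, in grams.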

L1210 [13] = assay: In vivo antitumor activity against mouse L1210 cells in prognostic scoring system assessed as survival rate at 0.37 mg/kg, qd administered for 15 days; assay type: functional, organism-based; parameters: dose 0.37 mg/kg; procedure, shortened: as §1
Rattus norvegicus [14] = assay: Toxicity in rat allografted with rat Walker 256 cells intramuscularly assessed as change in body weight at 0.23 mg/kg, qd administered for 5 days; assay type: organism-based; parameters: dose 0.23 mg/kg, route intramuscular; conditions: in vivo, im, 120 h
Procedure, shortened: (§4)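 Walker 256 carcinoma solid-tumour system in rats (parent line, or the line resistant to cytoxan). Dosing was one injection per day for 5 days. Toxicity was taken as the average net body-weight change of the treated group minus the average net weight change of the untreated tumour-bearing controls, in grams.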

W256 [15] = assay: Antitumor activity against rat Walker 256 cells intramuscularly allografted in rat assessed as tumor growth inhibition at 0.95 mg/kg, qd administered for 5 days relative to control; assay type: functional; conditions: W256, im, 120 h, route intramuscular, read-out: TGI; procedure, shortened: as §3
L1210 [16] = assay: In vivo antitumor activity against mouse L1210 cells in prognostic scoring system assessed as tumor growth inhibition at 1.65 mg/kg administered 3 doses relative to control; assay type: functional
W256 [17] = assay: Antitumor activity against rat Walker 256 cells intramuscularly allografted in rat assessed as tumor growth inhibition at 1.9 mg/kg, qd administered for 5 days relative to control; assay type: functional; conditions: W256, im, 120 h, route intramuscular, read-out: TGI
Procedure, shortened: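 Walker 256 carcinoma grown as a solid tumour in rats, with one injection daily for 5 days. Response is given as T/C %, the treated-group measure over the untreated-control tumour measure; a smaller value means more activity. Host toxicity is the mean net weight change of treated minus control animals, in grams.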

Rattus norvegicus [18] = assay: Toxicity in rat allografted with rat Walker 256 cells intramuscularly assessed as change in body weight at 1 mg/kg, qd administered for 5 days; assay type: organism-based; parameters: dose 1 mg/kg, route intramuscular; conditions: in vivo, im, 120 h; procedure, shortened: as §4
L1210 [19] = assay: In vivo antitumor activity against mouse L1210 cells in prognostic scoring system assessed as survival rate at 1.5 mg/kg, qd administered for 15 days; assay type: functional, organism-based; parameters: dose 1.5 mg/kg; procedure, shortened: as §1
W256 [20] = assay: Antitumor activity against rat Walker 256 cells intramuscularly allografted in rat assessed as survival rate at 0.95 mg/kg, qd administered for 5 days; assay type: functional, organism-based; parameters: dose 0.95 mg/kg; procedure, shortened: as §2
L1210 [21] = assay: In vivo antitumor activity against mouse L1210 cells in prognostic scoring system assessed as […] at 0.37 mg/kg, qd administered for 15 days relative to control; assay type: functional; conditions: L1210, 360 h, read-out: TGI
L1210 [22] = assay: In vivo antitumor activity against mouse L1210 cells in prognostic scoring system assessed as tumor growth inhibition at 0.6 mg/kg administered 9 doses relative to control; assay type: functional
W256 [23] = assay: Antitumor activity against rat Walker 256 cells intramuscularly allografted in rat assessed as tumor growth inhibition at 1 mg/kg, qd administered for 5 days relative to control; assay type: functional; conditions: W256, im, 120 h, route intramuscular, read-out: TGI; procedure, shortened: as §3
Rattus norvegicus [24] = assay: Toxicity in rat allografted with rat Walker 256 cells intramuscularly assessed as change in body weight at 0.47 mg/kg, qd administered for 5 days; assay type: organism-based; parameters: dose 0.47 mg/kg, route intramuscular; conditions: in vivo, im, 120 h; procedure, shortened: as §4
W256 [25] = assay: Antitumor activity against rat Walker 256 cells intramuscularly allografted in rat assessed as survival rate at 0.47 mg/kg, qd administered for 5 days; assay type: functional, organism-based; parameters: dose 0.47 mg/kg; procedure, shortened: as §2
L1210 [26] = assay: In vivo antitumor activity against mouse L1210 cells in prognostic scoring system assessed as survival rate at 3 mg/kg, qd administered for 15 days; assay type: functional, organism-based; parameters: dose 3 mg/kg; procedure, shortened: as §1
Musca domestica [27] = assay: Toxicity in male house fly assessed as lowest dose required to cause complete sterility administered in sugar; assay type: organism-based; conditions: in vivo, po
W256 [28] = assay: Antitumor activity against rat Walker 256 cells intramuscularly allografted in rat assessed as tumor growth inhibition; assay type: functional; conditions: W256, im; procedure, shortened: as §3
Rattus norvegicus [29] = assay: Toxicity in rat allografted with rat Walker 256 cells intramuscularly assessed as change in body weight at 1.9 mg/kg, qd administered for 5 days; assay type: organism-based; parameters: dose 1.9 mg/kg, route intramuscular; conditions: in vivo, im, 120 h; procedure, shortened: as §4
W256 [30] = assay: Antitumor activity against rat Walker 256 cells intramuscularly allografted in rat assessed as tumor growth inhibition at 0.23 mg/kg, qd administered for 5 days relative to control; assay type: functional; conditions: W256, im, 120 h, route intramuscular, read-out: TGI; procedure, shortened: as §3
[31] = Therapeutic index, ratio of LD50 for rat allografted with rat Walker 256 cells to ED10 for antitumor activity against rat Walker 256 cells intramuscularly allografted in rat; assay type: cell-based; conditions: read-out: TI
Procedure, shortened: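 Therapeutic index is LD50/ED10 in the Walker 256 solid tumour system. ED10 is the dose giving a 10% tumour weight reduction, with values extrapolated from dose-response data.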

Musca domestica [32] = assay: Toxicity in male house fly assessed as lowest dose required to cause complete sterility administered in food; assay type: organism-based; conditions: in vivo, po
W256 [33] = assay: Antitumor activity against rat Walker 256 cells intramuscularly allografted in rat assessed as survival rate at 0.23 mg/kg, qd administered for 5 days; assay type: functional, organism-based; parameters: dose 0.23 mg/kg; procedure, shortened: as §2
Rattus norvegicus [34] = assay: Toxicity in rat allografted with rat Walker 256 cells intramuscularly assessed as change in body weight at 0.95 mg/kg, qd administered for 5 days; assay type: organism-based; parameters: dose 0.95 mg/kg, route intramuscular; conditions: in vivo, im, 120 h; procedure, shortened: as §4

Structure (SMILES): C=CCN(c1ccccc1)P(=O)(N1CC1)N1CC1
- Activity (L1210 [1]): 10.5 g
- Activity (L1210 [2]): Active
- Activity (L1210 [3]): Active
- LD50 [4]: > 300 mg/kg
- Activity (L1210 [5]): 10.5 g
- Activity (Musca domestica [6]): Non-toxic
- Activity (L1210 [7]): 10.5 g
- Activity (L1210 [8]): Active

Structure (SMILES): C=CCN(CC=C)P(=O)(N1CC1)N1CC1C (stereo not given)
- Activity (W256 [9]): Active
- Activity (L1210 [10]): Active
- Activity (W256 [11]): Active
- inhibition in vivo at 0.47 mg/kg (W256 [12]): 5%
- LD50 [4]: 7 mg/kg
- Activity (L1210 [13]): Active
- Activity (Rattus norvegicus [14]): -7 g
- inhibition in vivo at 0.95 mg/kg (W256 [15]): 0%
- T/C (L1210 [16]): 159%
- inhibition in vivo at 1.9 mg/kg (W256 [17]): 0%
- Activity (Rattus norvegicus [18]): -9 g
- Activity (L1210 [19]): Active
- Activity (W256 [20]): Active
- inhibition in vivo at 0.37 mg/kg (L1210 [21]): 117%
- T/C (L1210 [22]): 189%
- inhibition in vivo at 1 mg/kg (W256 [23]): 2%
- Activity (Rattus norvegicus [24]): 0 g
- Activity (W256 [25]): Active
- Activity (L1210 [26]): Active
- Activity (Musca domestica [27]): 0.25%
- ED10 (W256 [28]): 0.52 mg/kg
- Activity (Rattus norvegicus [29]): -13 g
- inhibition in vivo at 0.23 mg/kg (W256 [30]): 30%
- selectivity ratio [31]: 13
- Activity (Musca domestica [32]): 0.1%
- Activity (W256 [33]): Active
- Activity (Rattus norvegicus [34]): -8 g
